System: Fibroblast
Assay: Multiplex assay against human fibroblast
Format: toxicity, cell-based
Outline: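 Live cells were stained at seeding with Hoechst33342, BioTracker Green Microtubule Cytoskeleton Dye, MitoTracker Red and Annexin V Alexa Fluor 680, then imaged on a CQ1 microscope at 37°C and 5% CO2 after compound addition. CellPathfinder machine-learning gating split cells into Hoechst high-intensity objects or normal cells. Normal cells were split into healthy, pyknosed or fragmented nuclei, and pyknosed cells into mitotic or apoptotic. Tubulin, mitochondrial-mass and membrane-permeability phenotypes are per cents of healthy-nucleus cells.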

[1] = 12 h, 1 µM, compound concentration 1 uM, replicate 1
[2] = 12 h, 1 µM, compound concentration 1 uM, replicate 2
[3] = 12 h, 10 µM, compound concentration 10 uM, replicate 1
[4] = 12 h, 10 µM, compound concentration 10 uM, replicate 2
[5] = 24 h, 1 µM, compound concentration 1 uM, replicate 1
[6] = 24 h, 1 µM, compound concentration 1 uM, replicate 2
[7] = 24 h, 10 µM, compound concentration 10 uM, replicate 1
[8] = 24 h, 10 µM, compound concentration 10 uM, replicate 2
[9] = 48 h, 1 µM, compound concentration 1 uM, replicate 1
[10] = 48 h, 1 µM, compound concentration 1 uM, replicate 2
[11] = 48 h, 10 µM, compound concentration 10 uM, replicate 1
[12] = 48 h, 10 µM, compound concentration 10 uM, replicate 2

## Cn1cc(-c2[nH]c3cc(NC(=O)[C@H](N)C4CCCCC4)cc4c3c2C=NNC4=O)cn1
[1]
  Population Apoptotic (%): 76%
  Population Fragmented Nuclei (%): 27%
  Population Healthy Nuclei (%): 42%
  Population Hoechst High Intensity Objects (%): 8%
  Population Membrane Permeable-Phenotype (%): 18%
  Population Mitochondria Different-Phenotype (%): 13%
  Population Mitotic Cells (%): 23%
  Population Normal (%): 91%
  Population Pyknosed Nuclei (%): 30%
  Population Tubulin-Different-Phenotype (%): 28%
  Total Cell Count: 138
[2]
  Population Apoptotic (%): 33%
  Population Fragmented Nuclei (%): 13%
  Population Healthy Nuclei (%): 72%
  Population Hoechst High Intensity Objects (%): 3%
  Population Membrane Permeable-Phenotype (%): 4%
  Population Mitochondria Different-Phenotype (%): 7%
  Population Mitotic Cells (%): 66%
  Population Normal (%): 96%
  Population Pyknosed Nuclei (%): 13%
  Population Tubulin-Different-Phenotype (%): 12%
  Total Cell Count: 51
[3]
  Population Apoptotic (%): 69%
  Population Fragmented Nuclei (%): 48%
  Population Healthy Nuclei (%): 38%
  Population Hoechst High Intensity Objects (%): 20%
  Population Membrane Permeable-Phenotype (%): 20%
  Population Mitochondria Different-Phenotype (%): 4%
  Population Mitotic Cells (%): 30%
  Population Normal (%): 79%
  Population Pyknosed Nuclei (%): 13%
  Population Tubulin-Different-Phenotype (%): 43%
  Total Cell Count: 244
[4]
  Population Fragmented Nuclei (%): 37%
  Population Healthy Nuclei (%): 42%
  Population Hoechst High Intensity Objects (%): 9%
  Population Membrane Permeable-Phenotype (%): 21%
  Population Mitochondria Different-Phenotype (%): 53%
  Population Normal (%): 90%
  Population Pyknosed Nuclei (%): 19%
  Population Tubulin-Different-Phenotype (%): 57%
  Total Cell Count: 91
[5]
  Population Apoptotic (%): 58%
  Population Fragmented Nuclei (%): 27%
  Population Healthy Nuclei (%): 44%
  Population Hoechst High Intensity Objects (%): 12%
  Population Membrane Permeable-Phenotype (%): 20%
  Population Mitochondria Different-Phenotype (%): 3%
  Population Mitotic Cells (%): 41%
  Population Normal (%): 87%
  Population Pyknosed Nuclei (%): 28%
  Population Tubulin-Different-Phenotype (%): 26%
  Total Cell Count: 137
[6]
  Population Apoptotic (%): 43%
  Population Fragmented Nuclei (%): 13%
  Population Healthy Nuclei (%): 70%
  Population Hoechst High Intensity Objects (%): 3%
  Population Membrane Permeable-Phenotype (%): 9%
  Population Mitochondria Different-Phenotype (%): 6%
  Population Mitotic Cells (%): 56%
  Population Normal (%): 96%
  Population Pyknosed Nuclei (%): 15%
  Population Tubulin-Different-Phenotype (%): 15%
  Total Cell Count: 52
[7]
  Population Apoptotic (%): 62%
  Population Fragmented Nuclei (%): 54%
  Population Healthy Nuclei (%): 37%
  Population Hoechst High Intensity Objects (%): 23%
  Population Membrane Permeable-Phenotype (%): 20%
  Population Mitochondria Different-Phenotype (%): 1%
  Population Mitotic Cells (%): 37%
  Population Normal (%): 76%
  Population Pyknosed Nuclei (%): 8%
  Population Tubulin-Different-Phenotype (%): 52%
  Total Cell Count: 256
[8]
  Population Apoptotic (%): 86%
  Population Fragmented Nuclei (%): 34%
  Population Healthy Nuclei (%): 29%
  Population Hoechst High Intensity Objects (%): 16%
  Population Membrane Permeable-Phenotype (%): 44%
  Population Mitochondria Different-Phenotype (%): 61%
  Population Mitotic Cells (%): 13%
  Population Normal (%): 83%
  Population Pyknosed Nuclei (%): 36%
  Population Tubulin-Different-Phenotype (%): 55%
  Total Cell Count: 106
[9]
  Population Apoptotic (%): 43%
  Population Fragmented Nuclei (%): 30%
  Population Healthy Nuclei (%): 49%
  Population Hoechst High Intensity Objects (%): 14%
  Population Membrane Permeable-Phenotype (%): 26%
  Population Mitochondria Different-Phenotype (%): 3%
  Population Mitotic Cells (%): 56%
  Population Normal (%): 85%
  Population Pyknosed Nuclei (%): 20%
  Population Tubulin-Different-Phenotype (%): 26%
  Total Cell Count: 134
[10]
  Population Apoptotic (%): 0%
  Population Fragmented Nuclei (%): 47%
  Population Healthy Nuclei (%): 50%
  Population Hoechst High Intensity Objects (%): 15%
  Population Membrane Permeable-Phenotype (%): 20%
  Population Mitochondria Different-Phenotype (%): 2%
  Population Mitotic Cells (%): 100%
  Population Normal (%): 84%
  Population Pyknosed Nuclei (%): 2%
  Population Tubulin-Different-Phenotype (%): 38%
  Total Cell Count: 103
[11]
  Population Apoptotic (%): 77%
  Population Fragmented Nuclei (%): 52%
  Population Healthy Nuclei (%): 41%
  Population Hoechst High Intensity Objects (%): 39%
  Population Membrane Permeable-Phenotype (%): 14%
  Population Mitochondria Different-Phenotype (%): 3%
  Population Mitotic Cells (%): 22%
  Population Normal (%): 60%
  Population Pyknosed Nuclei (%): 5%
  Population Tubulin-Different-Phenotype (%): 36%
  Total Cell Count: 251
[12]
  Population Apoptotic (%): 50%
  Population Fragmented Nuclei (%): 62%
  Population Healthy Nuclei (%): 35%
  Population Hoechst High Intensity Objects (%): 32%
  Population Membrane Permeable-Phenotype (%): 11%
  Population Mitochondria Different-Phenotype (%): 2%
  Population Mitotic Cells (%): 50%
  Population Normal (%): 67%
  Population Pyknosed Nuclei (%): 1%
  Population Tubulin-Different-Phenotype (%): 53%
  Total Cell Count: 186

## CN1CCN(CCOc2cc(OC3CCOCC3)c3c(Nc4c(Cl)ccc5c4OCO5)ncnc3c2)CC1 [SARACATINIB]
[1]
  Population Apoptotic (%): 59%
  Population Fragmented Nuclei (%): 22%
  Population Healthy Nuclei (%): 49%
  Population Hoechst High Intensity Objects (%): 10%
  Population Membrane Permeable-Phenotype (%): 24%
  Population Mitochondria Different-Phenotype (%): 9%
  Population Mitotic Cells (%): 40%
  Population Normal (%): 89%
  Population Pyknosed Nuclei (%): 27%
  Population Tubulin-Different-Phenotype (%): 43%
[2]
  Population Apoptotic (%): 70%
  Population Fragmented Nuclei (%): 9%
  Population Healthy Nuclei (%): 72%
  Population Membrane Permeable-Phenotype (%): 0%
  Population Mitochondria Different-Phenotype (%): 23%
  Population Mitotic Cells (%): 30%
  Population Normal (%): 90%
  Population Pyknosed Nuclei (%): 18%
  Population Tubulin-Different-Phenotype (%): 10%
[3]
  Population Apoptotic (%): 60%
  Population Fragmented Nuclei (%): 20%
  Population Healthy Nuclei (%): 57%
  Population Hoechst High Intensity Objects (%): 13%
  Population Membrane Permeable-Phenotype (%): 16%
  Population Mitochondria Different-Phenotype (%): 21%
  Population Mitotic Cells (%): 39%
  Population Normal (%): 86%
  Population Pyknosed Nuclei (%): 21%
  Population Tubulin-Different-Phenotype (%): 91%
[4]
  Population Apoptotic (%): 75%
  Population Fragmented Nuclei (%): 9%
  Population Healthy Nuclei (%): 71%
  Population Hoechst High Intensity Objects (%): 7%
  Population Membrane Permeable-Phenotype (%): 21%
  Population Mitochondria Different-Phenotype (%): 100%
  Population Mitotic Cells (%): 25%
  Population Normal (%): 92%
  Population Pyknosed Nuclei (%): 18%
  Population Tubulin-Different-Phenotype (%): 100%
[5]
  Population Apoptotic (%): 47%
  Population Fragmented Nuclei (%): 22%
  Population Healthy Nuclei (%): 61%
  Population Hoechst High Intensity Objects (%): 12%
  Population Membrane Permeable-Phenotype (%): 17%
  Population Mitochondria Different-Phenotype (%): 6%
  Population Mitotic Cells (%): 52%
  Population Normal (%): 87%
  Population Pyknosed Nuclei (%): 16%
  Population Tubulin-Different-Phenotype (%): 35%
[6]
  Population Apoptotic (%): 50%
  Population Fragmented Nuclei (%): 14%
  Population Healthy Nuclei (%): 67%
  Population Hoechst High Intensity Objects (%): 8%
  Population Membrane Permeable-Phenotype (%): 6%
  Population Mitochondria Different-Phenotype (%): 13%
  Population Mitotic Cells (%): 50%
  Population Normal (%): 91%
  Population Pyknosed Nuclei (%): 18%
  Population Tubulin-Different-Phenotype (%): 4%
[7]
  Population Apoptotic (%): 50%
  Population Fragmented Nuclei (%): 32%
  Population Healthy Nuclei (%): 57%
  Population Hoechst High Intensity Objects (%): 26%
  Population Membrane Permeable-Phenotype (%): 11%
  Population Mitochondria Different-Phenotype (%): 22%
  Population Mitotic Cells (%): 50%
  Population Normal (%): 73%
  Population Pyknosed Nuclei (%): 10%
  Population Tubulin-Different-Phenotype (%): 89%
[8]
  Population Apoptotic (%): 85%
  Population Fragmented Nuclei (%): 11%
  Population Healthy Nuclei (%): 54%
  Population Hoechst High Intensity Objects (%): 8%
  Population Membrane Permeable-Phenotype (%): 21%
  Population Mitochondria Different-Phenotype (%): 96%
  Population Mitotic Cells (%): 14%
  Population Normal (%): 91%
  Population Pyknosed Nuclei (%): 34%
  Population Tubulin-Different-Phenotype (%): 93%
[9]
  Population Apoptotic (%): 55%
  Population Fragmented Nuclei (%): 40%
  Population Healthy Nuclei (%): 52%
  Population Hoechst High Intensity Objects (%): 10%
  Population Membrane Permeable-Phenotype (%): 11%
  Population Mitochondria Different-Phenotype (%): 2%
  Population Mitotic Cells (%): 44%
  Population Normal (%): 89%
  Population Pyknosed Nuclei (%): 6%
  Population Tubulin-Different-Phenotype (%): 31%
[10]
  Population Apoptotic (%): 66%
  Population Fragmented Nuclei (%): 31%
  Population Healthy Nuclei (%): 66%
  Population Hoechst High Intensity Objects (%): 41%
  Population Membrane Permeable-Phenotype (%): 15%
  Population Mitochondria Different-Phenotype (%): 1%
  Population Mitotic Cells (%): 33%
  Population Normal (%): 58%
  Population Pyknosed Nuclei (%): 2%
  Population Tubulin-Different-Phenotype (%): 51%
[11]
  Population Apoptotic (%): 71%
  Population Fragmented Nuclei (%): 31%
  Population Healthy Nuclei (%): 62%
  Population Hoechst High Intensity Objects (%): 35%
  Population Membrane Permeable-Phenotype (%): 8%
  Population Mitochondria Different-Phenotype (%): 13%
  Population Mitotic Cells (%): 28%
  Population Normal (%): 64%
  Population Pyknosed Nuclei (%): 6%
  Population Tubulin-Different-Phenotype (%): 89%
[12]
  Population Apoptotic (%): 0%
  Population Fragmented Nuclei (%): 44%
  Population Healthy Nuclei (%): 55%
  Population Hoechst High Intensity Objects (%): 27%
  Population Membrane Permeable-Phenotype (%): 12%
  Population Mitochondria Different-Phenotype (%): 23%
  Population Mitotic Cells (%): 0%
  Population Normal (%): 72%
  Population Pyknosed Nuclei (%): 0%
  Population Tubulin-Different-Phenotype (%): 93%

Reference: ChEMBL document CHEMBL4689842, “EUbOPEN Chemogenomics Library wave 1” (2021)
